Laboratory results: ChEMBL document CHEMBL2057185, “Analogs of N'-hydroxy-N-(4H,5H-naphtho[1,2-d]thiazol-2-yl)methanimidamide inhibit Mycobacterium tuberculosis methionine aminopeptidases” (Bioorg Med Chem, 2012)
pIC50: −log10 of the molar value. ≈ marks a conversion by molar mass, not a printed value. Calls of active or inactive are those of the source. The calls are words filed in the database; no cut-off is given here.

Legend:
[1] = system: Mycobacterium tuberculosis; assay: Antimycobacterial activity against Mycobacterium tuberculosis H37Rv ATCC 27294 after 7 days by microplate alamar blue assay; format: functional; settings: H37Rv ATCC 27294, 168 h
[2] = Inhibition of Mycobacterium tuberculosis MetAP1C expressed in Escherichia coli using Met-AMC as substrate in presence of Mn2+
[3] = Inhibition of Mycobacterium tuberculosis MetAP1A expressed in Escherichia coli using Met-AMC as substrate in presence of Mn2+
[4] = Inhibition of Mycobacterium tuberculosis N-terminal His6-tagged MetAP1C using methionylprolyl-p-nitroanilide as substrate incubated for 20 mins prior to substrate addition measured for 20 mins by spectrophotometry in presence of Mn2+
Method in brief: (§1)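 Coupled colorimetric assay in 40 mM HEPES pH 7.5, 100 mM NaCl, 10 µM CoCl₂ or MnCl₂. Enzyme was 200 nM MetAP1a or 100 nM MetAP1c, with 1.5 U/mL Bacillus coagulans proline aminopeptidase as coupling enzyme. Eleven inhibitor levels (0.049–50 µM) were preincubated 20 min at room temperature. Met-Pro-pNA was added to 600 µM final, and A405 was followed 20 min against DMSO wells. IC50 came from nonlinear regression, averaging ≥3 independent triplicate experiments ± SD.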

[5] = Inhibition of Mycobacterium tuberculosis N-terminal His6-tagged MetAP1C using methionylprolyl-p-nitroanilide as substrate incubated for 20 mins prior to substrate addition measured for 20 mins by spectrophotometry in presence of Co2+; method in brief: as §1
[6] = Inhibition of Mycobacterium tuberculosis C-terminal His6-tagged MetAP1A using methionylprolyl-p-nitroanilide as substrate incubated for 20 mins prior to substrate addition measured for 20 mins by spectrophotometry in presence of Co2+; method in brief: as §1
[7] = system: Mycobacterium tuberculosis; assay: Antimycobacterial activity against Mycobacterium tuberculosis H37Rv after 2 weeks; format: functional; settings: 336 h
Method in brief: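 Each well received log-phase M. tuberculosis H37Rv diluted to ≈10⁶ CFU/mL in 7H9. An uninoculated sterile control was included. Plates were sealed and incubated 37 °C for two weeks.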

[8] = Co2+ chelation activity of the compound at 10 uM; format: functional
Method in brief: (§2)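 UV-vis spectra were recorded for compounds at 10 µM in MetAP assay buffer, with and without 10 µM cobalt or manganese chloride.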

[9] = Inhibition of Mycobacterium tuberculosis C-terminal His6-tagged MetAP1A using methionylprolyl-p-nitroanilide as substrate incubated for 20 mins prior to substrate addition measured for 20 mins by spectrophotometry in presence of Mn2+; method in brief: as §1
[10] = Mn2+ chelation activity of the compound at 10 uM; format: functional; method in brief: as §2
[11] = Chemical stability of the compound in Middlebrook 7H9 broth at 200 ug/mL after 10 days by HPLC analysis; format: physicochemical; settings: 240 h

Row | Structure (SMILES) | MIC [1] [µg/mL] | pIC50 [2] | pIC50 [3] | pIC50 [4] | pIC50 [5] | pIC50 [6] | MIC [7] [µg/mL] | Activity [8] | pIC50 [9] | Activity [10] | Stability [11]
1 | CO[C@@H](C(=O)NCCOc1c(C)cc(C)cc1C)[C@H](O)[C@@H](O)[C@H](O)/C=C/C(C)(C)C | 18.5 (≈ 43.7 µM) | 6.27 | 5.16 |  |  |  |  |  |  |  | 
2 | O/N=C\Nc1nc2c(s1)COc1cc3c(cc1-2)OCO3 |  |  |  | 5.36 | 6.14 | 5.84 | 100 (≈ 343 µM) | Active | < 5.00 | Active | 
3 | COc1ccc2c(c1)CCc1sc(NC(C)=O)nc1-2 |  |  |  | < 4.30 | < 4.30 | < 4.30 |  |  | < 4.30 |  | 
4 | COc1ccc2c(c1)CCc1sc(/N=C/c3ccco3)nc1-2 |  |  |  | < 4.30 | < 4.30 | < 4.30 |  |  | < 4.30 |  | 
5 | COc1ccc2c(c1)CCc1sc(N)nc1-2 |  |  |  | < 4.30 | < 4.30 | < 4.30 |  |  | < 4.30 |  | 
6 | COc1ccc2c(c1)CCc1sc(NC(=O)[C@H](C)O)nc1-2 |  |  |  | < 4.30 | < 4.30 | < 4.30 |  |  | < 4.30 |  | 
7 | CCCCCCCCC(=O)Nc1nc2c(s1)CCc1ccccc1-2 |  |  |  | < 4.30 | < 4.30 | < 4.30 |  |  | < 4.30 |  | 
8 | CCCCCCCCC(=O)Nc1nc2c(s1)CCc1cc(OC)ccc1-2 |  |  |  | < 4.30 | < 4.30 | < 4.30 |  |  | < 4.30 |  | 
9 | COc1cccc2c1CCc1sc(N/C=N\O)nc1-2 |  |  |  | 4.99 | 5.72 | 4.95 | > 200 |  | 4.93 |  | 
10 | O/N=C\Nc1nc2c(s1)CCCc1cc3c(cc1-2)OCO3 |  |  |  | 4.84 | 5.85 | 4.81 | > 200 |  | < 4.30 |  | 
11 | O/N=C\Nc1nc2c(s1)CCOc1cc3c(cc1-2)OCO3 |  |  |  | 5.50 | 6.42 | 5.90 | > 200 | Active | 4.61 | Active | Stable
12 | COc1ccc2c(c1)OC(c1ccccc1)c1sc(N/C=N\O)nc1-2 (configuration not stated) |  |  |  | < 4.30 | < 4.30 | 5.17 | > 200 |  | 5.01 |  | 
13 | CN(C)/C=N/c1nc2c(s1)CCc1ccccc1-2 |  |  |  | < 4.30 | 4.44 | 4.54 |  |  | 4.56 |  | 
14 | COc1ccc2c(c1)CCc1sc(N/C=N\O)nc1-2 |  |  |  | < 4.30 | 5.88 | 5.27 | > 200 |  | < 4.30 |  | Stable
15 | COc1ccc2c(c1)OCc1sc(N/C=N\O)nc1-2 |  |  |  | < 4.30 | < 4.30 | 5.31 | > 200 | Active | 5.33 | Active | 
16 | Nc1nc2c(s1)CCc1ccccc1-2 |  |  |  | < 4.30 | < 4.30 | < 4.30 |  |  | < 4.30 |  | 
17 | O=C1C(Br)=C(Br)C(=O)c2ccccc21 [2,3-Dibromo-1,4-naphthoquinone] |  |  |  |  | 6.15 | 5.94 | 25 (≈ 79.1 µM) |  |  |  | 
18 | COc1cc2c(cc1OC)-c1nc(N/C=N\O)sc1CC2 |  |  |  | < 4.30 | 5.42 | 4.84 | > 200 |  | 4.84 |  | 
19 | COc1ccc2c(c1)Cc1sc(N/C=N\O)nc1-2 |  |  |  | < 4.30 | < 4.30 | < 4.30 | 100 (≈ 383 µM) |  | < 4.30 |  | 
20 | COc1ccc2c(c1)-c1nc(NC=NO)sc1CC2 |  |  |  | 5.63 | 6.19 | 5.72 | 200 (≈ 726 µM) |  | < 4.30 |  | Stable
21 | COc1ccc2c(c1)CCc1sc(/N=C/c3ccccc3O)nc1-2 |  |  |  | < 4.30 | < 4.30 | < 4.30 |  |  | < 4.30 |  | 
22 | COc1ccc(-c2csc(N/C=N\O)n2)cc1OC |  |  |  | 5.15 | 5.18 | < 4.70 | 200 (≈ 716 µM) |  | < 4.70 |  | 
23 | O/N=C\Nc1nc2c(s1)CCc1cc3c(cc1-2)OCO3 |  |  |  | 4.90 | < 4.70 | 4.81 | > 200 |  | < 4.70 |  | 
24 | O/N=C\Nc1nc2c(s1)CCc1ccccc1-2 |  |  |  | < 4.30 | 5.98 | 4.94 | 100 (≈ 408 µM) |  | < 4.30 |  | Stable
